According to ChEMBL document CHEMBL4190282, “The Conjugated Double Bond of Coniferyl Aldehyde Is Essential for Heat Shock Factor 1 Mediated Cytotoprotection” (J Nat Prod, 2017):
Calls of active or inactive are those of the source. No cut-off for these calls is given here.

How the values were obtained:
[1] = biological target: T1, Heat shock factor protein 1 (Homo sapiens) (UniProt Q00613); assay: Activation of HSF1 in human NCI-H460 cells expressing pGL4-hsp25 construct assessed as upregulation of hsp25 promoter activity at 10 to 30 uM after 12 hrs by luciferase reporter gene assay; format: cell-based
T1 sequence (whole entry): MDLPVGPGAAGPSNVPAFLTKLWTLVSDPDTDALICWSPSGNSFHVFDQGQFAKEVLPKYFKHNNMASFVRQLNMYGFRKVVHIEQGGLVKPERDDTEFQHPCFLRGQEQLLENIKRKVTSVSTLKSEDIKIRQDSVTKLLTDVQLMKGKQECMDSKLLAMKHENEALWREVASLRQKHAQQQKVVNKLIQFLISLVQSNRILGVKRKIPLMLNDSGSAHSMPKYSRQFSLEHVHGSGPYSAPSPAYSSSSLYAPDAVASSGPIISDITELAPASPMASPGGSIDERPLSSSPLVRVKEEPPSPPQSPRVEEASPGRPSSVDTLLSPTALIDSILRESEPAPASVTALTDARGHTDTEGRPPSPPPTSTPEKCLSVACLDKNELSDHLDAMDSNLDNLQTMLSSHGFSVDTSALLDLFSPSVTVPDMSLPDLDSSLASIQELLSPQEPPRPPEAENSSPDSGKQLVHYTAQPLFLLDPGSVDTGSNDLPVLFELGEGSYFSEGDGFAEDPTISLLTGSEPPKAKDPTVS
How it was run: (§1)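 NCI-H460 cells stably carrying hsp25 or hsp70 promoter–luciferase reporters, seeded, treated after 24 h at 10 or 30 μM and harvested 12 h later. Lysate luciferase normalized to β-galactosidase; mean of three independent experiments, fold-change vs negative control.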

[2] = biological target: T1, Heat shock factor protein 1 (Homo sapiens); assay: Activation of HSF1 in human NCI-H460 cells expressing pGL4-hsp70 construct assessed as upregulation of hsp70 promoter activity at 10 to 30 uM after 12 hrs by luciferase reporter gene assay; format: cell-based; how it was run: as §1
NCI-H460 = assay: Upregulation of HSF1 protein level in human NCI-H460 cells at 10 to 30 uM after 12 hrs by Western blot analysis; format: functional, cell-based
How it was run: (§2)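 NCI-H460 cells treated 12 h at 10 or 30 μM; HSF1, HSP27 and HSP70 detected by Western blot.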

[3] = biological target: T1, Heat shock factor protein 1 (Homo sapiens); assay: Activation of HSF1 in human NCI-H460 cells assessed as upregulation of HSP25 protein levels at 10 to 30 uM after 12 hrs by Western blot analysis; format: cell-based; how it was run: as §2
[4] = biological target: T1, Heat shock factor protein 1 (Homo sapiens); assay: Activation of HSF1 in human NCI-H460 cells assessed as upregulation of HSP70 protein levels at 10 to 30 uM after 12 hrs by Western blot analysis; format: cell-based; how it was run: as §2
[5] = biological target: T1, Heat shock factor protein 1 (Homo sapiens); assay: Activation of HSF1 in human NCI-H460 cells assessed as upregulation of HSP25 protein levels at 1 uM after 12 hrs by Western blot analysis; format: cell-based
How it was run: (§3)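 Cells were grown to 30% confluence and treated for 12 h. Equal protein amounts were lysed and cleared at 13 000 rpm for 30 min at 4 °C, then boiled in sample buffer for 5 min. Proteins were resolved by 8% or 12% SDS-PAGE and transferred to nitrocellulose. Membranes were blocked in 5% milk/PBST, given primary antibody for 18 h at 4 °C and an HRP secondary, and developed by ECL.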

[6] = biological target: T1, Heat shock factor protein 1 (Homo sapiens); assay: Activation of HSF1 in human NCI-H460 cells assessed as upregulation of HSP70 protein levels at 1 uM after 12 hrs by Western blot analysis; format: cell-based; how it was run: as §3
L132 = assay: Cytotoxicity against human L-132 cells assessed as reduction in cell viability up to 20 uM after 24 hrs by MTT assay; format: cell-based; conditions: l132, 24 h
How it was run: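 L132 cells treated 24 h at indicated doses up to 20 μM. MTT (5 mg/mL in PBS) 4 h at 37 °C, formazan dissolved in DMSO, absorbance at 540 nm converted to cell number via calibration curve. Celastrol positive control.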

SMILES	Activity [1]	Activity [2]	Activity (NCI-H460)	Activity [3]	Activity [4]	Activity [5]	Activity [6]	Activity (L132)
COc1cc(CCC=O)ccc1O	inactive	inactive	inactive	inactive	inactive			
COc1cc(CCCO)ccc1O	inactive	inactive	inactive	inactive	inactive			
CC1=C(O)C(=O)C=C2C1=CC=C1[C@@]2(C)CC[C@@]2(C)[C@@H]3C[C@](C)(C(=O)O)CC[C@]3(C)CC[C@]12C [CELASTROL]						Active	Active	Toxic
